Holding throughout (assay type): functional
In one assay the test system is T47D. Briefly: Antiproliferative activity against human T47D cells incubated for 48 hrs by sulforhodamine B assay. In outline: (§1)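 Run externally by the US National Cancer Institute as part of its 60 human cancer cell line cytotoxicity screen (NCI-60).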
For orientation: Sulforhodamine B stains cellular protein and so reports cell mass.

Another assay relates to NCI-H522. Put plainly: Antiproliferative activity against human NCI-H522 cells incubated for 48 hrs by sulforhodamine B assay. Particulars: NCI-H522, 48 h. In outline:
as §1

Another assay has as its system Malme-3M. Briefly: Antiproliferative activity against human MALME-3M cells incubated for 48 hrs by sulforhodamine B assay. In outline: as §1
The next assay deals with M14. Briefly: Antiproliferative activity against human M14 cells incubated for 48 hrs by sulforhodamine B assay. Particulars: M14, 48 h. In outline: as §1
The mark [1] stands for this setting: read-out: pLC50 (the source's name) (converted).

With `COc1ncc(-c2ccc3nccc(C#CCN4CCN(S(C)(=O)=O)CC4)c3c2)cc1NS(=O)(=O)c1ccc(F)cc1F`, the concentration for 50% growth inhibition (GI50) is below 10 nM in the assay with T47D, 178 nM in the assay with NCI-H522, 19.9 nM in the assay on Malme-3M and 72.4 nM in the assay with M14. Moreover, the CC50 in the assay with T47D (setting [1]) was above 100 µM; in the assay on NCI-H522 (setting [1]) it was 5.89 µM; in the assay with Malme-3M (setting [1]) it was 33.9 µM; with M14 (setting [1]), 19.1 µM. The TGI is 13.5 nM in the assay with T47D (read-out: pTGI (converted)), 1740 nM in the assay on NCI-H522 (read-out: pTGI (converted)), 324 nM with Malme-3M (read-out: pTGI (converted)) and 1580 nM in the assay on M14 (read-out: pTGI (converted)).

The term GI50 denotes the concentration giving 50% growth inhibition. High values mean less potent growth inhibition, low ones more potent growth inhibition.

For the origin of these results see ChEMBL document CHEMBL3763019, “Discovery of benzenesulfonamide derivatives as potent PI3K/mTOR dual inhibitors with in vivo efficacies against hepatocellular carcinoma” (Bioorg Med Chem, 2016).
